m5-HT2A agonist: agonists of mouse serotonin 5-HT2A receptor (HTR2A); 360,000 tested, 0.66% active; CHO-K1 mHTR2A beta-arrestin complementation, luminescence; percent of 30 µM serotonin response; P35363; activation, % at 7.6 µM;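 active = activation above a run cutoff, the mean activation of all tested compounds plus 3 SD, cut at about 14% in these data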;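 note: 0% = plate median of compound wells and 100% = 30 µM serotonin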
Ins promoter up: MIN6 insulin promoter up-regulation; MIN6 insulin promoter-GFP reporter, high-content imaging; hits give high values; z-score at 5 µM; 190,000 tested, 0.3% active; AID 1625;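 active = z-score above 3 at 5 µM with at least 500 cells counted in the well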
SR-BI uptake up: enhances SR-BI lipid uptake from DiI-HDL | activation, % at 12.5 µM | 320,000 tested, 0.096% active | CHO ldlA[mSR-BI] cells, DiI-HDL uptake fluorescence, 3 h; 100 = double the neutral-control signal;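 active = mean replicate activation of at least 60% and every replicate at or above 60%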;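 note: 0% = median plate neutral-control signal and 100% = twice that signal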
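Material: SR-BI-overexpressing, LDLR-lacking CHO cells; schedule: compound exposure 3 h, 37 °C; reagent: DiI-labelled HDL at 10 µg/mL final; technique: bottom-read fluorescence, 550/595 nm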
beta cell repl: induces beta-cell replication in MIN6 cells; MIN6 cells proliferation, ATPlite luminescence, 48 h; cells starved in 0.2% serum; 100% = growth in 10% serum; proliferation, % at 10 µM; 330,000 tested, 0.29% active; AID 2380;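 active = compounds whose signal lies at least 3.5 SD above the mean of all wells on their plate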;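 note: 0% = DMSO-treated cells in low-serum medium and 100% = 10% serum control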
Calb FLC: C. albicans growth modulation with fluconazole | C. albicans CaCi-2 + fluconazole, Alamar Blue growth, 48 h | growth inhibition, % (concentration not given with the values) | 300,000 tested, 0.57% active | AID 1979;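 active = growth inhibition above about 58% in most replicates, limit read from the data, passing the limit was not always enough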;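 note: all wells also contain fluconazole at 8 µg/ml as a sub-toxic cotreatment; 0% = median of DMSO wells and 100% = median of geldanamycin control wells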
SR-BI HDL uptake: blocks mouse SR-BI lipid uptake from DiI-HDL | ldlA[mSR-BI] CHO cells, DiI-HDL uptake fluorescence, 3 h | Q61009 | 320,000 tested, 0.96% active | inhibition, % at 12.5 µM;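 active = mean replicate inhibition of at least 70% and a set share of replicates each scoring 70 or more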;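 note: 0% = median of neutral control wells and 100% = median of positive control wells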
Target sequence (Q61009 whole entry, looked up): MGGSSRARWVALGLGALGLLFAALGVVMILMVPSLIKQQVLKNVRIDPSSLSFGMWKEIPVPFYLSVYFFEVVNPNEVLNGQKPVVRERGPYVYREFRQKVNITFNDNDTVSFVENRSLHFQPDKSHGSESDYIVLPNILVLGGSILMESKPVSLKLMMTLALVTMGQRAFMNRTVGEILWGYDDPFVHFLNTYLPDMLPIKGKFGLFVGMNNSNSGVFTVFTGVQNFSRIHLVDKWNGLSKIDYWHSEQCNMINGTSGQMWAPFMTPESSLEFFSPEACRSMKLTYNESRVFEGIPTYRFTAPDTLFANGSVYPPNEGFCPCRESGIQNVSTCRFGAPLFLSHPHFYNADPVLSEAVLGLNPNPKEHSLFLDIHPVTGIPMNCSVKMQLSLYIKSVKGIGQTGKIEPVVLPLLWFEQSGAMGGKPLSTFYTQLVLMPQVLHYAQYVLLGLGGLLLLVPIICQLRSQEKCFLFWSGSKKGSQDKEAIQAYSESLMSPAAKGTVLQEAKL
OPRM1 ag: activates human mu opioid receptor in HTR2A counterscreen. activation, % at 9.3 µM. AID 624380. U2OS OPRM1 beta-arrestin PathHunter, luminescence; DMSO 0%, DAMGO 9.3 µM 100%. 2,300 tested, 5.3% active. shares compounds with m5-HT2A agonist;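 active = mean activation above the mean of DMSO-only wells plus 3 SD, cut at about 0.5% in these data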
HTR2A ag conf: confirmation of mouse HTR2A serotonin receptor agonists; CHO-K1 PathHunter beta-arrestin recruitment, luminescence; DMSO 0%, 30 µM serotonin 100%; activation, % at 7.6 µM; AID 624381; shares compounds with m5-HT2A agonist; 2,300 tested, 19% active;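 active = mean activation across triplicates above the hit threshold derived in the original primary screen, cut at about 15% in these data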
* marks the source's active call; other numbers are inactive results; ? = inconclusive; . = no result shown. A selection: hits, their analogues and other compounds. The true share with any hit is near 2.4%.

SMILES | m5-HT2A agonist | Ins promoter up | SR-BI uptake up | beta cell repl | Calb FLC | SR-BI HDL uptake | OPRM1 ag | HTR2A ag conf
C[C@@H]1CN([C@H](C)CO)C(=O)c2cc(NS(=O)(=O)c3ccc(F)cc3)ccc2O[C@@H]1CN(C)Cc1ccc(Cl)c(Cl)c1 | 20.9* | . | 8.8 | -5.1 | . | -8.8 | -0.2 | 6.8
FC(F)(F)c1nc2nc(Cl)c(Cl)nc2n1CCCN1CCOCC1 | -4.5 | . | . | . | . | . | . | .
COc1cc(C(C)=O)ccc1OCC(O)CN1CCN(c2ccccn2)CC1 (stereo not given) | 23.3* | . | 21.3 | 1.1 | 4.5 | -21.4 | -0.4 | 85.9*
COc1ccccc1NC(=O)c1ccccc1SCC(=O)N1CCCC1 | 14.5* | . | . | . | . | . | -0.6 | -3.5
Cc1ccc(S(=O)(=O)Nc2ccc3c(c2)nc(CCN2CCN(c4ccccn4)CC2)n3C)cc1 | -14.1 | . | -34.3 | 0.2 | -1.2 | 34.3 | . | .
CC(=O)Oc1ccc(Cl)cc1/C=C/c1cc(OC(C)=O)c2ccccc2n1 | . | . | . | . | 1.7 | . | . | .
CCOc1ccc(OCC(=O)NCc2n[nH]c(=O)c3ccccc23)cc1 | 16.0* | . | 25.4 | -0.2 | 1.9 | -25.4 | -0.7 | -1.1
Cc1cccc(C)c1NC(=O)c1sc(N)nc1-c1ccccc1 | 19.4* | -0.67 | 17.8 | -4.0 | 3.1 | -17.8 | 0.2 | -2.0
CC(C)NC(=O)C1C(c2ccc(C(F)(F)F)cc2)=Nc2ccccc2N1C(=O)c1cc2ccccc2[nH]1 (stereo not given) | -4.9 | . | . | . | . | . | . | .
COc1ccc(CNC(=O)COC(=O)c2ccc(OCC3CCCO3)cc2)cc1 (stereo not given) | -6.3 | . | 28.2 | -0.2 | . | -28.2 | . | .
COc1ccc(C(=O)Nc2ccc(N3CCCC3)cc2)cc1 | 4.8 | 0.11 | -52.7 | -1.1 | 3.3 | 52.7 | . | .
N#CCN1CCCC(C(N)=O)C1 (stereo not given) | 19.5* | -0.86 | 0.1 | 1.6 | -4.9 | -0.1 | -0.4 | -4.0
Cc1[nH]c2ccc(-c3nnc(SCC(=O)c4ccc(F)cc4)o3)cc2c1C | 0.1 | 0.03 | -1.8 | -3.5 | 9.4 | 1.8 | . | .
CCN(CC(=O)Nc1ccc(NC(C)=O)cc1)C(=O)CSCC(=O)Nc1ccc(C)cc1 | 0.8 | . | 19.9 | 0.8 | . | -19.9 | . | .
CCCSc1ccc([C@@H]2[C@H]3C(=O)N(CC)C(=O)[C@H]3[C@]3(C(=O)OC)CCCCN23)cc1 | 5.1 | . | -52.1 | -8.4 | 6.3 | 52.1 | . | .
COc1ccc(CC(=O)OCC(=O)NC2CCCCC2)cc1OC | 20.4* | . | 4.7 | -2.1 | . | -4.7 | -0.5 | -2.2
CN(C)S(=O)(=O)NC(=O)C1=C(N2CCCC2)COC1=O | 23.0* | . | 28.2 | -5.5 | . | -28.2 | -0.6 | -4.1
CCOC(=O)C1=CN(Cc2ccccc2)CCC1=O | -0.7 | . | 8.1 | . | . | -8.0 | . | .
Cc1ccc(C(=O)Nc2nnc(-c3ccco3)o2)cc1C | 0.9 | -0.56 | -9.2 | 0.2 | -14.7 | 9.2 | . | .
O=C(CCl)N(c1ccccc1)c1c[nH]c2ccccc12 | -1.0 | 0.99 | 25.2 | -3.8 | 1.4 | -25.2 | . | .
COc1ccc2cc(/C=N/NC(=O)CN(c3ccccc3C)S(=O)(=O)c3ccccc3)c(Cl)nc2c1 | 15.7* | 1.69 | 0.6 | -3.3 | 2.9 | -0.6 | -0.5 | -4.2
Nc1c(C(=O)Nc2ccc3c(c2)OCCO3)nnn1Cc1ccccc1Cl | 18.5* | . | -39.6 | -1.2 | 3.9 | 39.6 | 0.2 | 3.9
Cc1cc(Cl)ccc1C(=O)C1CCCN(C(=O)c2cc(C(C)C)no2)C1 (stereo not given) | 46.1* | -0.37 | 3.9 | -1.9 | ? | -3.9 | -0.5 | -4.8
CN(Cc1ccccc1)S(=O)(=O)c1ccc(OCC(=O)NCc2ccccn2)cc1 | 17.6* | . | . | -0.4 | -6.3 | . | -0.6 | -4.8
COc1ccc(OC2CCN(S(=O)(=O)c3ccc(C(C)=O)cc3)CC2)cc1 | 5.4 | . | 27.3 | -1.3 | -3.2 | -27.3 | . | .
Cc1cc(C(=O)CSc2nc3ccc(Cl)cc3[nH]2)c(C)n1Cc1ccco1 | 0.3 | . | -22.9 | -6.0 | -0.6 | 22.9 | . | .

High-throughput results (PubChem)
